Data: ChEMBL document CHEMBL1765020, “Synthesis and structure-affinity relationships of novel dibenzylideneacetone derivatives as probes for β-amyloid plaques” (J Med Chem, 2011)

What was measured:
Liver [1] = test: Biodistribution in ddY mouse liver at 1 uCi/100 uL, iv after 60 mins by gamma counting; format: ADME, organism-based; conditions: in vivo, 1 h
Thyroid gland [2] = test: Biodistribution in ddY mouse thyroid at 1 uCi/100 uL, iv after 120 mins by gamma counting; format: ADME, organism-based; conditions: in vivo, 2 h
Heart [3] = test: Biodistribution in ddY mouse heart at 1 uCi/100 uL, iv after 60 mins by gamma counting; format: ADME, organism-based; conditions: in vivo, 1 h
In short: (§1)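 Normal female ddY mice (5 weeks, about 20 g; n = 4 per group) received radiotracer iv. Organs were removed and weighed at 2–120 min and counted in a γ-counter. Percent dose per gram of wet tissue was calculated against diluted aliquots of the injected material and reported as mean ± SD.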

Intestine [4] = test: Biodistribution in ddY mouse intestine at 1 uCi/100 uL, iv after 30 mins by gamma counting; format: ADME, organism-based; conditions: in vivo, 0.5 h; in short: as §1
Liver [5] = test: Biodistribution in ddY mouse liver at 1 uCi/100 uL, iv after 30 mins by gamma counting; format: ADME, organism-based; conditions: in vivo, 0.5 h
Heart [6] = test: Biodistribution in ddY mouse heart at 1 uCi/100 uL, iv after 30 mins by gamma counting; format: ADME, organism-based; conditions: in vivo, 0.5 h; in short: as §1
Lung [7] = test: Biodistribution in ddY mouse lung at 1 uCi/100 uL, iv after 2 mins by gamma counting; format: ADME, organism-based; conditions: in vivo
Thyroid gland [8] = test: Biodistribution in ddY mouse thyroid at 1 uCi/100 uL, iv after 15 mins by gamma counting; format: ADME, organism-based; conditions: in vivo, 0.25 h
Brain [9] = test: Biodistribution in ddY mouse brain at 1 uCi/100 uL, iv after 15 mins by gamma counting; format: ADME, organism-based; conditions: in vivo, 0.25 h; in short: as §1
Intestine [10] = test: Biodistribution in ddY mouse intestine at 1 uCi/100 uL, iv after 120 mins by gamma counting; format: ADME, organism-based; conditions: in vivo, 2 h; in short: as §1
Heart [11] = test: Biodistribution in ddY mouse heart at 1 uCi/100 uL, iv after 2 mins by gamma counting; format: ADME, organism-based; conditions: in vivo; in short: as §1
Lung [12] = test: Biodistribution in ddY mouse lung at 1 uCi/100 uL, iv after 30 mins by gamma counting; format: ADME, organism-based; conditions: in vivo, 0.5 h
Brain [13] = test: Biodistribution in ddY mouse brain at 1 uCi/100 uL, iv after 120 mins by gamma counting; format: ADME, organism-based; conditions: in vivo, 2 h; in short: as §1
Thyroid gland [14] = test: Biodistribution in ddY mouse thyroid at 1 uCi/100 uL, iv after 60 mins by gamma counting; format: ADME, organism-based; conditions: in vivo, 1 h
Kidney [15] = test: Biodistribution in ddY mouse kidney at 1 uCi/100 uL, iv after 120 mins by gamma counting; format: ADME, organism-based; conditions: in vivo, 2 h; in short: as §1
Spleen [16] = test: Biodistribution in ddY mouse spleen at 1 uCi/100 uL, iv after 60 mins by gamma counting; format: ADME, organism-based; conditions: in vivo, 1 h
Kidney [17] = test: Biodistribution in ddY mouse kidney at 1 uCi/100 uL, iv after 60 mins by gamma counting; format: ADME, organism-based; conditions: in vivo, 1 h
Brain [18] = test: Biodistribution in ddY mouse brain at 1 uCi/100 uL, iv after 2 mins by gamma counting; format: ADME, organism-based; conditions: in vivo; in short: as §1
Stomach [19] = test: Biodistribution in ddY mouse stomach at 1 uCi/100 uL, iv after 30 mins by gamma counting; format: ADME, organism-based; conditions: in vivo, 0.5 h
Brain [20] = test: Ratio of drug uptake in ddY mouse brain at 1 uCi/100 uL, iv after 2 mins to drug uptake in ddY mouse brain at 1 uCi/100 uL, iv after 60 mins; format: ADME, organism-based; conditions: in vivo
In short: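 Normal female ddY mice (5 weeks) received the radiotracer iv, and brain uptake (% ID/g, n = 4) was measured by gamma counting at 2 and 60 min. The index is brain uptake at 2 min divided by brain uptake at 60 min.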

Blood [21] = test: Biodistribution in ddY mouse blood at 1 uCi/100 uL, iv after 30 mins by gamma counting; format: ADME, organism-based; conditions: in vivo, 0.5 h; in short: as §1
Thyroid gland [22] = test: Biodistribution in ddY mouse thyroid at 1 uCi/100 uL, iv after 30 mins by gamma counting; format: ADME, organism-based; conditions: in vivo, 0.5 h
Blood [23] = test: Biodistribution in ddY mouse blood at 1 uCi/100 uL, iv after 60 mins by gamma counting; format: ADME, organism-based; conditions: in vivo, 1 h; in short: as §1
Blood [24] = test: Biodistribution in ddY mouse blood at 1 uCi/100 uL, iv after 15 mins by gamma counting; format: ADME, organism-based; conditions: in vivo, 0.25 h; in short: as §1
Heart [25] = test: Biodistribution in ddY mouse heart at 1 uCi/100 uL, iv after 15 mins by gamma counting; format: ADME, organism-based; conditions: in vivo, 0.25 h; in short: as §1
Kidney [26] = test: Biodistribution in ddY mouse kidney at 1 uCi/100 uL, iv after 15 mins by gamma counting; format: ADME, organism-based; conditions: in vivo, 0.25 h; in short: as §1
Blood [27] = test: Biodistribution in ddY mouse blood at 1 uCi/100 uL, iv after 120 mins by gamma counting; format: ADME, organism-based; conditions: in vivo, 2 h; in short: as §1
Stomach [28] = test: Biodistribution in ddY mouse stomach at 1 uCi/100 uL, iv after 2 mins by gamma counting; format: ADME, organism-based; conditions: in vivo
Thyroid gland [29] = test: Biodistribution in ddY mouse thyroid at 1 uCi/100 uL, iv after 2 mins by gamma counting; format: ADME, organism-based; conditions: in vivo
Spleen [30] = test: Biodistribution in ddY mouse spleen at 1 uCi/100 uL, iv after 120 mins by gamma counting; format: ADME, organism-based; conditions: in vivo, 2 h
Lung [31] = test: Biodistribution in ddY mouse lung at 1 uCi/100 uL, iv after 120 mins by gamma counting; format: ADME, organism-based; conditions: in vivo, 2 h
Intestine [32] = test: Biodistribution in ddY mouse intestine at 1 uCi/100 uL, iv after 2 mins by gamma counting; format: ADME, organism-based; conditions: in vivo; in short: as §1
Heart [33] = test: Biodistribution in ddY mouse heart at 1 uCi/100 uL, iv after 120 mins by gamma counting; format: ADME, organism-based; conditions: in vivo, 2 h; in short: as §1
Stomach [34] = test: Biodistribution in ddY mouse stomach at 1 uCi/100 uL, iv after 60 mins by gamma counting; format: ADME, organism-based; conditions: in vivo, 1 h
Intestine [35] = test: Biodistribution in ddY mouse intestine at 1 uCi/100 uL, iv after 15 mins by gamma counting; format: ADME, organism-based; conditions: in vivo, 0.25 h; in short: as §1
Brain [36] = test: Biodistribution in ddY mouse brain at 1 uCi/100 uL, iv after 30 mins by gamma counting; format: ADME, organism-based; conditions: in vivo, 0.5 h; in short: as §1
Liver [37] = test: Biodistribution in ddY mouse liver at 1 uCi/100 uL, iv after 120 mins by gamma counting; format: ADME, organism-based; conditions: in vivo, 2 h
Stomach [38] = test: Biodistribution in ddY mouse stomach at 1 uCi/100 uL, iv after 120 mins by gamma counting; format: ADME, organism-based; conditions: in vivo, 2 h
Blood [39] = test: Biodistribution in ddY mouse blood at 1 uCi/100 uL, iv after 2 mins by gamma counting; format: ADME, organism-based; conditions: in vivo; in short: as §1
Kidney [40] = test: Biodistribution in ddY mouse kidney at 1 uCi/100 uL, iv after 2 mins by gamma counting; format: ADME, organism-based; conditions: in vivo; in short: as §1
Liver [41] = test: Biodistribution in ddY mouse liver at 1 uCi/100 uL, iv after 2 mins by gamma counting; format: ADME, organism-based; conditions: in vivo
Kidney [42] = test: Biodistribution in ddY mouse kidney at 1 uCi/100 uL, iv after 30 mins by gamma counting; format: ADME, organism-based; conditions: in vivo, 0.5 h
Spleen [43] = test: Biodistribution in ddY mouse spleen at 1 uCi/100 uL, iv after 15 mins by gamma counting; format: ADME, organism-based; conditions: in vivo, 0.25 h
Lung [44] = test: Biodistribution in ddY mouse lung at 1 uCi/100 uL, iv after 15 mins by gamma counting; format: ADME, organism-based; conditions: in vivo, 0.25 h
Intestine [45] = test: Biodistribution in ddY mouse intestine at 1 uCi/100 uL, iv after 60 mins by gamma counting; format: ADME, organism-based; conditions: in vivo, 1 h; in short: as §1
Brain [46] = test: Biodistribution in ddY mouse brain at 1 uCi/100 uL, iv after 60 mins by gamma counting; format: ADME, organism-based; conditions: in vivo, 1 h; in short: as §1
Liver [47] = test: Biodistribution in ddY mouse liver at 1 uCi/100 uL, iv after 15 mins by gamma counting; format: ADME, organism-based; conditions: in vivo, 0.25 h
[48] = Partition coefficient, log D of the compound; format: physicochemical; conditions: octanol/water
In short: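 Radiotracer partitioned between n-octanol and PBS: vortexed 3 min at room temperature, centrifuged 5 min at 3000 rpm. Weighed samples of the octanol (100 μL) and buffer (500 μL) layers were counted. log D is the log of the ratio of counts per gram, octanol versus PBS.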

Lung [49] = test: Biodistribution in ddY mouse lung at 1 uCi/100 uL, iv after 60 mins by gamma counting; format: ADME, organism-based; conditions: in vivo, 1 h
Spleen [50] = test: Biodistribution in ddY mouse spleen at 1 uCi/100 uL, iv after 2 mins by gamma counting; format: ADME, organism-based; conditions: in vivo
Stomach [51] = test: Biodistribution in ddY mouse stomach at 1 uCi/100 uL, iv after 15 mins by gamma counting; format: ADME, organism-based; conditions: in vivo, 0.25 h
Spleen [52] = test: Biodistribution in ddY mouse spleen at 1 uCi/100 uL, iv after 30 mins by gamma counting; format: ADME, organism-based; conditions: in vivo, 0.5 h

Drug uptake (Liver [1]): 11.54 % ID/g
Drug uptake (Thyroid gland [2]): 32.22 % ID/g
Drug uptake (Heart [3]): 1.03 % ID/g
Drug uptake (Intestine [4]): 11.62 % ID/g
Drug uptake (Liver [5]): 24.64 % ID/g
Drug uptake (Heart [6]): 1.62 % ID/g
Drug uptake (Lung [7]): 24.45 % ID/g
Drug uptake (Thyroid gland [8]): 14.93 % ID/g
Drug uptake (Brain [9]): 1.11 % ID/g
Drug uptake (Intestine [10]): 17.65 % ID/g
Drug uptake (Heart [11]): 6.42 % ID/g
Drug uptake (Lung [12]): 6.91 % ID/g
Drug uptake (Brain [13]): 0.26 % ID/g
Drug uptake (Thyroid gland [14]): 23.53 % ID/g
Drug uptake (Kidney [15]): 8.55 % ID/g
Drug uptake (Spleen [16]): 6.28 % ID/g
Drug uptake (Kidney [17]): 7 % ID/g
Drug uptake (Brain [18]): 1.59 % ID/g
Drug uptake (Stomach [19]): 1.85 % ID/organ
Ratio (Brain [20]): 5.68
Drug uptake (Blood [21]): 3.98 % ID/g
Drug uptake (Thyroid gland [22]): 26.77 % ID/g
Drug uptake (Blood [23]): 2.16 % ID/g
Drug uptake (Blood [24]): 6.58 % ID/g
Drug uptake (Heart [25]): 2.69 % ID/g
Drug uptake (Kidney [26]): 22.23 % ID/g
Drug uptake (Blood [27]): 2.29 % ID/g
Drug uptake (Stomach [28]): 1.16 % ID/organ
Drug uptake (Thyroid gland [29]): 11.56 % ID/g
Drug uptake (Spleen [30]): 7.34 % ID/g
Drug uptake (Lung [31]): 3.35 % ID/g
Drug uptake (Intestine [32]): 1.38 % ID/g
Drug uptake (Heart [33]): 1.19 % ID/g
Drug uptake (Stomach [34]): 0.61 % ID/organ
Drug uptake (Intestine [35]): 7.38 % ID/g
Drug uptake (Brain [36]): 0.63 % ID/g
Drug uptake (Liver [37]): 16.47 % ID/g
Drug uptake (Stomach [38]): 0.77 % ID/organ
Drug uptake (Blood [39]): 11.62 % ID/g
Drug uptake (Kidney [40]): 15.86 % ID/g
Drug uptake (Liver [41]): 44.64 % ID/g
Drug uptake (Kidney [42]): 15.63 % ID/g
Drug uptake (Spleen [43]): 9.94 % ID/g
Drug uptake (Lung [44]): 12.97 % ID/g
Drug uptake (Intestine [45]): 7.68 % ID/g
Drug uptake (Brain [46]): 0.28 % ID/g
Drug uptake (Liver [47]): 32.8 % ID/g
logD [48]: 3.66
Drug uptake (Lung [49]): 3.64 % ID/g
Drug uptake (Spleen [50]): 11.59 % ID/g
Drug uptake (Stomach [51]): 1.75 % ID/organ
Drug uptake (Spleen [52]): 12.26 % ID/g
SMILES: CN(C)c1ccc(/C=C/C(=O)/C=C/c2ccc([125I])cc2)cc1
